Calls of active or inactive are those of the source. The rule behind the calls is not given here.
Key:
Mus musculus [1] = test: In vivo inhibition of KRAS signaling in nu/nu mouse xenografted with human MIA PaCa-2 cells harboring KRAS mutation assessed as decrease in ERK phosphorylation in tumor at 1 to 5 mg/kg, ip administered once daily for 5 days with 2 days break by immunohistochemistry; format: functional, organism-based; conditions: dose 1-5 mg/kg, time 5.0 day
Outline: (§1)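 Paraffin tumor sections of 4–5 µm were deparaffinized and given heat antigen retrieval in 10 mM sodium citrate. Endogenous peroxidase was quenched and sections blocked in 2.5% normal goat serum. Primary antibody (pERK or cleaved caspase 3) applied overnight at 4 °C, biotinylated secondary 1:250 for 45 min at rt, then ABC reagent 30 min and DAB development. Rabbit IgG served as control.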

[2] = Antiproliferative activity against human MPANC96 cells expressing KRAS mutant assessed as reduction in cell growth incubated for 72 hrs by CyQuant proliferation assay; format: functional, cell-based; conditions: MPANC96, 72 h
Outline: (§2)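 Cells seeded in 96-well plates; after 24 h fresh growth medium with 0.1% DMSO vehicle or drug added (highest dose 30 µM for cancer lines), grown 72 h at 37 °C, 5% CO2. Live cell number measured by CyQUANT fluorescence. IC50 from three independent experiments. MEFs were isogenic lines carrying oncogenic BRAF or KRAS.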

HEC-1-A = test: Antiproliferative activity against human HEC-1-A cells expressing mutant KRAS assessed as reduction in cell growth incubated for 72 hrs by CyQuant proliferation assay; format: functional, cell-based; outline: as §2
NCI-H522 = test: Antiproliferative activity against human NCI-H522 cells expressing wild type KRAS assessed as reduction in cell growth incubated for 72 hrs by CyQuant proliferation assay; format: functional, cell-based; conditions: NCI-H522, 72 h; outline: as §2
Mus musculus [3] = test: In vivo inhibition of Ca2+ channel in nu/nu mouse xenografted with human MIA PaCa-2 cells harboring KRAS mutation assessed as blood vessel dialation in tumor at 1 to 5 mg/kg, ip administered once daily for 5 days with 2 days break by immunostaining; format: functional, organism-based; conditions: dose 1-5 mg/kg, time 5.0 day
Ishikawa = test: Antiproliferative activity against human Ishikawa cells expressing wild type KRAS assessed as reduction in cell growth incubated for 72 hrs by CyQuant proliferation assay; format: functional, cell-based; outline: as §2
NCI-H1975 = test: Antiproliferative activity against human NCI-H1975 cells expressing wild type KRAS assessed as reduction in cell growth incubated for 72 hrs by CyQuant proliferation assay; format: functional, cell-based; conditions: NCI-H1975, 72 h; outline: as §2
HEC-1B cell line = test: Antiproliferative activity against human HEC-1B cells expressing mutant KRAS assessed as reduction in cell growth incubated for 72 hrs by CyQuant proliferation assay; format: functional, cell-based; outline: as §2
MDCK [4] = test: Inhibition of ASM in dog MDCK cells co-expressing recombinant full length mGFP-tagged KRAS G12V mutant and mCherry-CAAX assessed as reduction in plasma membrane localization of KRAS mutant at 10 uM incubated for 48 hrs followed by incubation with recombinant ASM in continued presence of compound for 60 mins by confocal microscopic analysis; format: cell membranes; conditions: Canis lupus familiaris, time 49.0 hrs
Outline: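 MDCK cells stably co-expressing mGFP-KRAS G12V and mCherry-CAAX seeded on glass coverslips and grown 48 h with or without compound. Medium then replaced with fresh medium containing 2 units/mL recombinant ASM, drug continued, for 60 min. Cells mounted in mowiol and imaged by confocal microscopy. Mislocalization scored by Manders coefficient.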

Caco-2 = test: Antiproliferative activity against human Caco-2 cells expressing wild type KRAS assessed as reduction in cell growth incubated for 72 hrs by CyQuant proliferation assay; format: functional, cell-based; conditions: Caco-2, 72 h; outline: as §2
[5] = target: T1, Sphingomyelin phosphodiesterase (Homo sapiens) (UniProt P17405); test: Inhibition of human GFP-tagged ASM expressed in dog MDCK cells using sphingomyelin as substrate at 5 uM incubated for 48 hrs by Amplex Red dye based fluorescence analysis; format: cell-based
T1 sequence (whole entry): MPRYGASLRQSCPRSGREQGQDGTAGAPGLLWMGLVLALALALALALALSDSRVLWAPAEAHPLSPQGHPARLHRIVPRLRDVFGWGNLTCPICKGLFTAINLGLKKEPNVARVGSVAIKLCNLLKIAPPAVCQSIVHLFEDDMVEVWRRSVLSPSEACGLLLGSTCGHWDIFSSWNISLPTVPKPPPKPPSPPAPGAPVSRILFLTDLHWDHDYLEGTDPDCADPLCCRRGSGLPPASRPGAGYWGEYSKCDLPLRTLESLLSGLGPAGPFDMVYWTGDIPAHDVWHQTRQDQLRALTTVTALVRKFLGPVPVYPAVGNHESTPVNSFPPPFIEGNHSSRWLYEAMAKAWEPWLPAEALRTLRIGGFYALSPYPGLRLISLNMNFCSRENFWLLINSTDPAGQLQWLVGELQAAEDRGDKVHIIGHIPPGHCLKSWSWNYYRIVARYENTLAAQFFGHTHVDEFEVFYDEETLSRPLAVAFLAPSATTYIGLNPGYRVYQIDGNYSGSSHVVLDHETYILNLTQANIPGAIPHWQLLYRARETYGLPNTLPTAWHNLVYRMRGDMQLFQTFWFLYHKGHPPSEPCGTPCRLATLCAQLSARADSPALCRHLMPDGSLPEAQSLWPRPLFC
Outline: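 MDCK cells stably expressing human SMPD1-GFP treated 48 h at 5 µM. Whole-cell lysate, made without DTT, mixed with 50 mM sodium acetate pH 5.0 plus sphingomyelin and held 1 h at 37 °C. pH then raised to 7.4 with Amplex Red mix (100 µM Amplex Red, 2 U/mL HRP, 0.2 U/mL choline oxidase, 8 U/mL alkaline phosphatase, 100 mM Tris pH 8.0), 60 min at 37 °C. Fluorescence read at Ex 540/Em 590 nm. Controls: 0.1 U/mL SMase (positive), buffer alone (negative).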

MIA PaCa-2 [6] = test: Antiproliferative activity against human MIA PaCa-2 cells expressing KRAS mutant assessed as reduction in cell growth incubated for 72 hrs by CyQuant proliferation assay; format: functional, cell-based; conditions: MIA PaCa-2, 72 h; outline: as §2
Mus musculus [7] = test: In vivo inhibition of ASM in nu/nu mouse xenografted with human MIA PaCa-2 cells harboring KRAS mutation assessed as increase in SM accumulation in tumor at 12.5 mg/kg, ip administered once daily for 5 days with 2 days break by GFP-lysenin staining based confocal laser microscopy; format: functional, organism-based; conditions: time 5.0 day
Outline: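 Sections of MiaPaCa-2 xenograft tumors from i.p.-treated nu/nu mice (12.5 mg/kg) stained with GFP-tagged lysenin to detect sphingomyelin.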

MEF [8] = test: Cytotoxicity against mouse MEF cells expressing BRAF V600E mutant and wild type KRAS assessed as reduction in cell growth incubated for 72 hrs by CyQuant proliferation assay; format: functional, cell-based; outline: as §2
BXPC-3 = test: Antiproliferative activity against human BXPC-3 cells expressing wild type KRAS assessed as reduction in cell growth incubated for 72 hrs by CyQuant proliferation assay; format: functional, cell-based; conditions: BXPC-3, 72 h; outline: as §2
MIA PaCa-2 [9] = test: Antitumor activity human MIA PaCa-2 cells harboring KRAS mutation xenografted in nu/nu mouse assessed as induction of apoptosis by measuring increase in cleaved caspase 3 level in tumor at 1 to 5 mg/kg, ip administered once daily for 5 days with 2 days break by immunohistochemistry; format: functional, organism-based; conditions: dose 1-5 mg/kg, time 5.0 day; outline: as §1
[10] = Antiproliferative activity against human MOH cells expressing KRAS mutant assessed as reduction in cell growth incubated for 72 hrs by CyQuant proliferation assay; format: functional, cell-based; outline: as §2
MDCK [11] = test: Reduction in expression of human GFP-tagged ASM transfected in dog MDCK cells at 5 uM incubated for 48 hrs by western blot analysis; format: functional, cell-based; conditions: Canis lupus familiaris
Outline: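 SMPD1-GFP-expressing MDCK cells treated 48 h with 5 µM compound, washed in cold PBS and lysed in Tris pH 7.5 buffer with NaF, EGTA, DTT, vanadate, 1% NP40 and protease inhibitors. 20 µg of protein resolved by SDS-PAGE and immunoblotted. Signals detected by enhanced chemiluminescence and quantified by densitometry.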

MEF [12] = test: Antiproliferative activity against mouse MEF cells expressing KRAS G12V mutant assessed as reduction in cell growth incubated for 72 hrs by CyQuant proliferation assay; format: functional, cell-based; outline: as §2
NCI-H1299 = test: Antiproliferative activity against human NCI-H1299 cells expressing wild type KRAS assessed as reduction in cell growth incubated for 72 hrs by CyQuant proliferation assay; format: functional, cell-based; conditions: NCI-H1299, 72 h; outline: as §2
Caenorhabditis elegans = test: In vivo inhibition of KRAS signaling in Caenorhabditis elegans lin-1 L1 harboring let60 […] mutant assessed as reduction in multi-vulva phenotype measured after 4 to 5 days culturing in buffer containing Escherichia coli OP50 by DIC/Nomarski microscopic analysis; format: functional, organism-based; conditions: dose 0.1-30 µM, time 4-5 day
Outline: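 let-60 (n1046) or lin-1 L1 larvae cultured in M9 buffer with E. coli OP50 plus DMSO vehicle or compound at 0.1, 0.3, 1, 3, 10 or 30 µM. After 4–5 days, adults were scored for multi-vulva by DIC/Nomarski microscopy.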

MEF [13] = test: Antiproliferative activity against mouse MEF cells expressing KRAS G12D mutant assessed as reduction in cell growth incubated for 72 hrs by CyQuant proliferation assay; format: functional, cell-based; outline: as §2
SK-CO-1 = test: Antiproliferative activity against human SK-CO-1 cells expressing mutant KRAS assessed as reduction in cell growth incubated for 72 hrs by CyQuant proliferation assay; format: functional, cell-based; conditions: SK-CO-1, 72 h; outline: as §2
NCI-H23 = test: Antiproliferative activity against human NCI-H23 cells expressing mutant KRAS assessed as reduction in cell growth incubated for 72 hrs by CyQuant proliferation assay; format: functional, cell-based; conditions: NCI-H23, 72 h; outline: as §2
MDCK [14] = test: Inhibition of ASM in dog MDCK cells co-expressing recombinant full length mGFP-tagged KRAS G12V mutant and mCherry-CAAX assessed as reduction in plasma membrane localization of KRAS mutant incubated for 48 hrs by confocal microscopic analysis relative to control; format: cell membranes; conditions: Canis lupus familiaris
Outline: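 MDCK cells stably co-expressing mGFP-KRAS G12V or mGFP-LactC2 with mCherry-CAAX (HRAS 179–189 C181S/C184S) grown on coverslips in DMEM/10% FBS. Treated 48 h with 0.1% DMSO or graded drug, fixed in 4% paraformaldehyde, then quantitative confocal imaging. Mislocalization scored as the Manders fraction of mCherry-CAAX co-localizing with the GFP probe. IC50 and Emax from three independent experiments.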

MDCK [15] = test: Cytotoxicity against dog MDCK cells at 30 uM; format: functional, cell-based; conditions: Canis lupus familiaris

IC50 (NCI-H522) [µM] | IC50 (NCI-H1975) [µM] | IC50 (Caco-2) [µM] | IC50 (MIA PaCa-2 [6]) [µM] | IC50 (BXPC-3) [µM] | IC50 (NCI-H1299) [µM] | SMILES | IC50 [2] [µM] | IC50 (HEC-1-A) [µM] | IC50 (Ishikawa) [µM] | IC50 (HEC-1B cell line) [µM] | IC50 [10] [µM] | other results
29.6 | > 30 | 14.5 | 9.2 | 28.6 | 24.3 | CC(NCCC(c1ccccc1)c1ccccc1)c1ccccc1 (configuration not stated) [FENDILINE] | 10.8 | 9.48 | > 30 | 9.8 | 11.1 | inhibition (Mus musculus [1]): inactive; inhibition (Mus musculus [3]): Active; inhibition (MDCK [4]): inactive; inhibition [5]: Active; inhibition (Mus musculus [7]): Active; IC50 (MEF [8]): 17.8 µM; Activity (MIA PaCa-2 [9]): inactive; inhibition (MDCK [11]): inactive; IC50 (MEF [12]): 8.1 µM; inhibition (Caenorhabditis elegans): Dose-Dependent Effect; IC50 (MEF [13]): 13.1 µM
> 30 | > 30 | > 30 | > 30 | > 30 | > 30 | COc1ccc([C@@H](C)N(CC=C(c2ccccc2)c2ccccc2)CC=C(c2ccccc2)c2ccccc2)cc1 | > 30 | > 30 | > 30 | > 30 | > 30 | IC50 (SK-CO-1): > 30 µM; IC50 (NCI-H23): > 30 µM; Emax (MDCK [14]): 0.74; Activity (MDCK [15]): inactive

Source: ChEMBL document CHEMBL4814013, “Scaffold repurposing of fendiline: Identification of potent KRAS plasma membrane localization inhibitors” (Eur J Med Chem, 2021)
